Assay results published in PMC5123777 (Biochemistry, 2015).

Key:
[1] = target: OXA-163 (Klebsiella pneumoniae, UniProt Q6XEC0, DEL214-217/S212D); test: Steady-state enzyme kinetics of substrate hydrolysis by OXA-163; assay type: biochemical, Klebsiella pneumoniae and Enterobacter cloacae; conditions: for Km / kcat: 30°C, 50 mM sodium phosphate pH 7.2, 15 mM sodium bicarbonate
Outline: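 OXA-163 was purified from induced culture supernatant (0.4 mM IPTG, 23°C, 20 h) by zinc-chelate chromatography and size exclusion, and quantified at A280. Hydrolysis was followed by UV at 260 nm (ceftazidime, cefotaxime), 262 nm (cephalothin), 298 nm (meropenem), or 299 nm (imipenem, doripenem, […]). Data were fitted to Michaelis–Menten; where Vmax was unreachable, kcat/Km came from a first-order fit.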

[2] = target: OXA-48 (Klebsiella pneumoniae, UniProt Q6XEC0); test: Steady-state enzyme kinetics of substrate hydrolysis by OXA-48; assay type: biochemical; conditions: for OXA-48 kcat/Km value smaller compared to imipenem: relative to imipenem kcat/Km
[3] = test system: class D β-lactamases (DBLs); conditions: in vitro; cited from earlier work
[4] = target: OXA-163 class D β-lactamase (Klebsiella pneumoniae and Enterobacter cloacae); test: SEC
[5] = target: OXA-163 class D β-lactamase (Klebsiella pneumoniae and Enterobacter cloacae); test: crystal structure
[6] = target: OXA-163 class D β-lactamase (Klebsiella pneumoniae and Enterobacter cloacae); test: crystal structure; remark: listed apart in the source
[7] = target: the molecule itself; test: SEC

`CO/N=C(\C(=O)N[C@@H]1C(=O)N2C(C(=O)O)=C(COC(C)=O)CS[C@H]12)c1csc(N)n1` [Cefotaxime, cefotaxime] gave a Km ([1]; OXA-163) of 36 ± 11 µM and a kcat ([1]; OXA-163) of 14 ± 1 s⁻¹.

With `CC(C)(O/N=C(\C(=O)N[C@@H]1C(=O)N2C(C(=O)[O-])=C(C[n+]3ccccc3)CS[C@H]12)c1csc(N)n1)C(=O)O` [Ceftazidime, ceftazidime] the “hydrolysis by OXA-48 (steady-state kinetics analysis)” value [2] was “does not hydrolyze”, the “hydrolysis by OXA-163” value ([1]; OXA-163) was “does hydrolyze” and the Km ([1]; OXA-163) was greater than 1000 µM.

Work on `CC(=O)OCC1=C(C(=O)O)N2C(=O)[C@@H](NC(=O)Cc3cccs3)[C@H]2SC1` [Cephalothin, cephalothin] yielded a Km ([1]; OXA-163) of 3.4 ± 0.4 µM and a kcat ([1]; OXA-163) of 1.7 ± 0.1 s⁻¹.

In the case of `C[C@@H](O)[C@H]1C(=O)N2C(C(=O)O)=C(S[C@@H]3CN[C@H](CNS(N)(=O)=O)C3)[C@H](C)[C@H]12` [Doripenem, doripenem], the “OXA-48 kcat/Km value smaller compared to imipenem” value [2] is reported as 56 fold, the Km ([1]; OXA-163) is reported as 5 ± 0.4 µM and the kcat ([1]; OXA-163) is reported as 0.018 ± 0.001 s⁻¹.

With `C[C@@H](O)[C@H]1C(=O)N2C(C(=O)O)=C(SCCN=CN)C[C@H]12` [Imipenem, imipenem] the Km ([1]; OXA-163) was 3.6 ± 1 µM, the kcat ([1]; OXA-163) was 0.004 ± 0.001 s⁻¹ and the “drop in the catalytic efficiency of OXA-163 in comparison to OXA-48” value ([1]; kcat/Km OXA-48 versus OXA-163) was 820 fold.

In the case of `C[C@@H](O)[C@H]1C(=O)N2C(C(=O)O)=C(S[C@@H]3CN[C@H](C(=O)N(C)C)C3)[C@H](C)[C@H]12` [Meropenem, meropenem], the “OXA-48 kcat/Km value smaller compared to imipenem” value [2] is reported as 53 fold, the Km ([1]; OXA-163) is reported as 5.3 ± 0.5 µM and the kcat ([1]; OXA-163) is reported as 0.021 ± 0.001 s⁻¹.

For `[Cl-].[Na+]` [NaCl, sodium chloride], the “sodium chloride concentration at which most DBLs are fully inhibited” value [3] is given as 100 mM.

Work on `O=C(Cc1cccs1)N[C@@H]1C(=O)N2C(C(=O)O)=C(/C=C/c3ccc([N+](=O)[O-])cc3[N+](=O)[O-])CS[C@H]12` [Nitrocefin, nitrocefin] yielded a Km ([1]; OXA-163) of 19 ± 8 µM and a kcat ([1]; OXA-163) of 34 ± 2 s⁻¹.

OXA-163 class D β-lactamase (enzyme) gave a stoichiometry N [4] of 2, a stoichiometry N [5] of 2 and a stoichiometry N [6] of 2.

B1: OXA-48 class D β-lactamase (enzyme)
chain: KEWQENKSWNAHFTEHKSQGVVVLWNENKQQGFTNNLKRANQAFLPASTFKIPNSLIALDLGVVKDEHQVFKWDGQTRDIATWNRDHNLITAMKYSVVPVYQEFARQIGEARMSKMLHAFDYGNEDISGNVDSFWLDGGIRISATEQISFLRKLYHNKLHVSERSQRIVKQAMLTEANGDYIIRAKTGYSTRIEPKIGWWVGWVELDDNVWFFAMNMDMPTSDGLGLRQAITKEVLKQEKIIP
In the case of B1, the “stoichiometry N” value [7] is reported as 2.
